Columns and labels:
[1] = Determination of log Ppw and pKa by polymer film; format: physicochemical; details: both UHPLC and plate reader; p>0.05
How it was run: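 The solute, in 20 mM phosphate-citrate, 20 mM phosphate or TFA buffers (pH 0.9–10.0), was added over the films and shaken at 500 rpm, 25 °C, to equilibrium. The aqueous supernatant was quantified by C18 UHPLC or plate-reader UV at 343 nm. Dpw came from initial versus equilibrium aqueous concentration and phase ratio. Ppw and pKa were derived across pH. Duplicates, SEM.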

[2] = measured by this polymer-water method; cited from earlier work

CC1=CC(c2ccccc2)=NS(=O)(=O)N1 [2H-1,2,6-thiadiazine, 3-methyl-5-phenyl-, 1,1-dioxide]
Ppw− (conditional partition coefficient of the anionic form) [1]: statistically zero

Clc1ccc(COC(Cn2ccnc2)c2ccc(Cl)cc2Cl)cc1 (centres unmarked) [econazole]
log P [2]: 4.83

From PMC3496770 (Journal of chromatography. A, 2012)
